Compounds with a hit are over-represented: about 2.9% of the library has one in this group of screens.
IMP-1 inh = IMP-1 metallo-beta-lactamase inhibitors, primary screen, biochemical, epi-absorbance readout, Pseudomonas aeruginosa enzyme | purified IMP-1, nitrocefin hydrolysis, epi-absorbance fluorescence | inhibition, % at 5.6 µM | 290,000 tested, 0.45% active | AID 1556, 2009;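 active = inhibition above the mean plus 3 SD of all compounds in the same screening run, cut at about 4.5% in these data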;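 also: 0% = IMP-1 with DMSO and 100% = DMSO wells lacking enzyme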
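Test system: recombinant IMP-1 enzyme, purified / Medium: HEPES buffer pH 7.1 with ZnSO4 and Brij 35 / Doses: single dose, 5.6 µM / Times: 25 °C, 15 min preincubation, 25 min reaction / Detection: Epi-absorbance via hydrolysed-nitrocefin quenching of white-plate fluorescence, 480/530 nm, EDTA stop / Evaluation: percent inhibition from optical density relative to buffer-blank wells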
Mot1-301 SUMO = yeast Mot1-301 growth rescue at high temperature, primary screen, SUMOylation pathway inhibitor project, S. cerevisiae, ATP luminescence, 38.5C | growth rescue, % at 18.8 µM | S. cerevisiae Mot1-301 growth rescue; percent above DMSO median, 100 means doubled | 320,000 tested, 1% active;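 active = every valid replicate shows activation above 250% relative to neutral control wells; inactive = the rest, any valid replicate at or below 250%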;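 also: OY570 slx delta 5 strain wells were the positive control but not used for scaling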
NALP1 yeast inh = NALP1 inflammasome inhibitors in reconstituted yeast, colorimetric, S. cerevisiae, triplicate retest | S. cerevisiae NALP1/ASC/caspase-1 growth, X-gal OD620, 72 h | inhibition, % at 10 µM | 280,000 tested, 0.61% active; in the data active = inhibition mostly above about 24%, no sharp cut-off; inactive = mostly below about 32%
PolyA inh = polyadenylation inhibitors in yeast reporter cells, primary screen, luminescence, S. cerevisiae; activity score, % at 12 µM; 300,000 tested, 0.02% active; S. cerevisiae SKY197-pL101 polyadenylation reporter, beta-gal luminescence; efflux-impaired pdr1/pdr3 knockout yeast; score 100 = 6 SD above DMSO; AID 1875, 2009;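 active = lowest replicate activity score at least 50, where 100 means six control SD above control mean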;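 also: yeast exposed to compound for 9 h at 30 °C; higher score means more reporter readthrough which indicates perturbed polyadenylation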
VIM-2 inhibitor = VIM-2 metallo-beta-lactamase inhibitors, primary screen, biochemical, epi-absorbance readout, Pseudomonas aeruginosa enzyme. 290,000 tested, 0.89% active. purified VIM-2, nitrocefin hydrolysis, epi-absorbance fluorescence. inhibition, % at 5.6 µM;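 active = inhibition above the mean of all tested compounds plus 3 SD, cutoff set per screening run, cut at about 7.5% in these data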;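 also: red hydrolysis product quenches plate fluorescence so inhibitors raise well fluorescence; 0% = enzyme with DMSO and 100% = DMSO without enzyme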
NALP3 yeast inh = NALP3 inflammasome inhibitors in reconstituted yeast, primary screen, luminescence, uHTS; Yeast reconstituted NLRP3/ASC/caspase-1, beta-gal luminescence, 24 h; AID 2825, 2010; inhibition, % at 10 µM; 330,000 tested, 0.39% active;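 active = inhibition of 50% or more; inactive = inhibition below 50%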;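 also: plate controls were induced DMSO wells for no effect and uninduced yeast grown without galactose for full effect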
Numbers without * were called inactive.

How did CN(Cc1ccccc1F)C(=O)c1sccc1-c1ccccc1 do in these assays?
IMP-1 inh: -1.9; Mot1-301 SUMO: -22.1; NALP1 yeast inh: 2.8; PolyA inh: -35.3; VIM-2 inhibitor: -2.3; NALP3 yeast inh: 28.1

How did CCCP(=O)(CC(=O)N(CC)CC)c1ccccc1 (stereo not drawn) do in these assays?
IMP-1 inh: -2.4; Mot1-301 SUMO: 1.9; NALP1 yeast inh: -41.5; PolyA inh: 0.2; VIM-2 inhibitor: -1.9; NALP3 yeast inh: -8.5

How did Cc1nn(CC(=O)Nc2ccc(Cl)c(S(=O)(=O)N(C)C)c2)c(C)c1[N+](=O)[O-] do in these assays?
IMP-1 inh: -1.5; Mot1-301 SUMO: -5.6; NALP1 yeast inh: 19.3; PolyA inh: -1.4; VIM-2 inhibitor: -1.0; NALP3 yeast inh: 10.7

Results for Cn1nc(-c2ccc(OCC(=O)Nc3ccccc3)cc2)c2ccccc2c1=O ?
IMP-1 inh: -2.9; Mot1-301 SUMO: 9.8; NALP1 yeast inh: -4.1; PolyA inh: -11.4; VIM-2 inhibitor: 9.3*; NALP3 yeast inh: 19.1

How did CCOC(CNC(=O)c1cccn2c(=O)c3c(C)c(C)sc3nc12)OCC do in these assays?
IMP-1 inh: -2.2; Mot1-301 SUMO: 0.1; NALP1 yeast inh: 0.2; PolyA inh: -15.4; VIM-2 inhibitor: 10.2*; NALP3 yeast inh: 21.4

How did N#CCSc1ccccc1NC(=O)COC(=O)CCNC(=O)c1ccc([N+](=O)[O-])cc1 do in these assays?
NALP3 yeast inh: -1.5

How did O=C(/C=C/Nc1cccc(C(F)(F)F)c1)C(F)(F)F do in these assays?
IMP-1 inh: 5.9*; Mot1-301 SUMO: 3.8; NALP1 yeast inh: 22.0; VIM-2 inhibitor: -0.5; NALP3 yeast inh: 0.9

Results for Cc1ccc2c(c1)C(=O)C(=O)N2Cc1ccccc1 ?
Mot1-301 SUMO: 116.8; NALP3 yeast inh: 14.6

How did Cc1[nH]n(-c2ccccc2)c(=O)c1/C=N/NC(=O)c1ccccc1F do in these assays?
IMP-1 inh: -3.0; Mot1-301 SUMO: 1.3; NALP1 yeast inh: -1.8; PolyA inh: 29.4; VIM-2 inhibitor: -2.2; NALP3 yeast inh: 4.3

How did COC(=O)c1cc(-c2ccc(OC)c(OC)c2)c2c(=O)[nH]c(=O)n(C)c2n1 do in these assays?
IMP-1 inh: -2.7; Mot1-301 SUMO: 227.5; NALP1 yeast inh: 26.8; PolyA inh: -8.3; VIM-2 inhibitor: 9.4*; NALP3 yeast inh: 12.3

What do the screens show for `O=C(CSc1nnc(Cn2nnc(-c3ccccc3)n2)n1-c1ccccc1)Nc1ccccc1`?
IMP-1 inh: 4.7*; Mot1-301 SUMO: -14.9; NALP1 yeast inh: 4.9; PolyA inh: -15.0; VIM-2 inhibitor: -1.4; NALP3 yeast inh: -4.1

What do the screens show for `COc1ccc(CNC(=O)Cn2nc(Cc3cccnc3)c3ccccc3c2=O)cc1`?
IMP-1 inh: -1.7; Mot1-301 SUMO: 438.9*; NALP1 yeast inh: -16.4; PolyA inh: -5.4; VIM-2 inhibitor: -0.7; NALP3 yeast inh: 11.0

How did COc1ccc(S(=O)(=O)N2CCCCCC2)cc1C(=O)Nc1ccccn1 do in these assays?
IMP-1 inh: -3.3; Mot1-301 SUMO: -4.6; NALP1 yeast inh: -0.3; PolyA inh: -15.6; VIM-2 inhibitor: -1.9; NALP3 yeast inh: -0.9

How did CCN(CC)CC#CCC(C)(c1ccccc1)c1ccccc1 do in these assays?
IMP-1 inh: 0.7; Mot1-301 SUMO: 61.8; NALP1 yeast inh: 31.1*; PolyA inh: -0.9; VIM-2 inhibitor: -0.5; NALP3 yeast inh: 26.2

What do the screens show for `COc1cccc(CC(NC(C)=O)C(=O)NC2CCN(C(=O)c3ccncc3)CC2)c1OC` (stereo not drawn)?
IMP-1 inh: -1.4; NALP1 yeast inh: 13.6; PolyA inh: -15.5; VIM-2 inhibitor: -0.1; NALP3 yeast inh: 16.7

What do the screens show for `CCC(C(=O)OCC(=O)N(CCOC)c1c(N)n(Cc2ccccc2)c(=O)[nH]c1=O)c1ccccc1` (stereo not drawn)?
IMP-1 inh: -1.9; Mot1-301 SUMO: 1.5; NALP1 yeast inh: 33.0*; PolyA inh: 3.8; VIM-2 inhibitor: -1.7; NALP3 yeast inh: 13.4

How did CC1(C)C(/C=C/C=C/C=C/C=C2\N(CCCCS(=O)(=O)O)c3ccc4ccccc4c3C2(C)C)=[N+](CCCCS(=O)(=O)[O-])c2ccc3ccccc3c21 do in these assays?
Mot1-301 SUMO: -25.5; NALP3 yeast inh: 24.4

What do the screens show for `N#Cc1ncc(Cc2ccccc2)nc1C#N`?
IMP-1 inh: -0.9; Mot1-301 SUMO: 25.4; NALP1 yeast inh: 20.6; PolyA inh: -14.1; VIM-2 inhibitor: -0.6; NALP3 yeast inh: 26.9

Results for CC1(C)CC(=O)C2=C(C1)C(c1cn(-c3ccccc3)nc1-c1ccccc1)C(C#N)=C(N)O2 (stereo not drawn) ?
IMP-1 inh: -3.0; Mot1-301 SUMO: -13.2; NALP1 yeast inh: 43.1*; PolyA inh: -0.9; VIM-2 inhibitor: 0.4; NALP3 yeast inh: 22.2

What do the screens show for `CC(=C\c1ccccc1)/C=C1/SC(=S)N(C(C(=O)O)C(C)C)C1=O` (stereo not drawn)?
IMP-1 inh: 0.5; NALP1 yeast inh: -16.6; PolyA inh: -11.7; VIM-2 inhibitor: -0.2

How did O=C(O)CCCCNCc1ccccc1 do in these assays?
IMP-1 inh: -2.8; Mot1-301 SUMO: -15.0; NALP1 yeast inh: 40.5*; PolyA inh: -3.3; VIM-2 inhibitor: -2.4; NALP3 yeast inh: 7.4

What do the screens show for `COc1ccc(/C=C2/N=C(c3cccs3)OC2=O)cc1OC(C)C`?
IMP-1 inh: -4.2; Mot1-301 SUMO: 891.9*; NALP1 yeast inh: 2.6; PolyA inh: -2.8; VIM-2 inhibitor: -2.3; NALP3 yeast inh: 17.5

How did COc1cccc(/C=C/C(=O)OCC(=O)N2CCCC2)c1OC do in these assays?
Mot1-301 SUMO: 6.5; NALP3 yeast inh: 8.0

How did Cc1cc2cc(C=C(C#N)C#N)c(Cl)nc2cc1C do in these assays?
IMP-1 inh: -1.0; Mot1-301 SUMO: -9.6; NALP1 yeast inh: 60.5*; PolyA inh: -16.7; VIM-2 inhibitor: 0.0; NALP3 yeast inh: 18.3

How did CCOc1ccc(CNC(=O)Cn2c(=O)c3cccn3c3ccccc32)cc1 do in these assays?
IMP-1 inh: 6.2*; Mot1-301 SUMO: -6.9; NALP1 yeast inh: 18.3; PolyA inh: -12.7; VIM-2 inhibitor: -1.2; NALP3 yeast inh: 16.1

What do the screens show for `CCOC(=O)c1cnc2c(Cl)cccc2c1NCCN1CCOCC1`?
IMP-1 inh: -2.1; Mot1-301 SUMO: -1.0; NALP1 yeast inh: 33.5; PolyA inh: -5.2; VIM-2 inhibitor: 2.3; NALP3 yeast inh: -3.5

Results for COc1ccc(OC)c(Nc2c3ccccc3nc3ccccc23)c1 ?
IMP-1 inh: -3.9; Mot1-301 SUMO: 11.8; NALP1 yeast inh: 21.8; PolyA inh: -2.4; VIM-2 inhibitor: 11.2*; NALP3 yeast inh: 6.7

How did CCOc1ccccc1NC(=O)C(NC(=O)C1CCC(C)CC1)C(C)C (stereo not drawn) do in these assays?
IMP-1 inh: -1.9; Mot1-301 SUMO: 42.2; NALP1 yeast inh: 6.1; PolyA inh: -14.1; VIM-2 inhibitor: -2.7; NALP3 yeast inh: 7.7
